Laboratory results as given in ChEMBL document CHEMBL1131035, “Tripeptide aldehyde inhibitors of human rhinovirus 3C protease: design, synthesis, biological evaluation, and cocrystal structure solution of P1 glutamine isosteric replacements” (J Med Chem, 1998).
Structures can show the parent of a compound that is named as a salt. Starred links: 1 amine or outer side, 2 acyl side, 3 side chain; linkers in the order of their positions; H or OH if unused. Non-standard residues stand in square brackets, D forms with d. Residues, ends and D or L forms follow the SMILES beside them. Groups on a side chain read outwards from the residue. *: point of attachment. Met(O) = CS(=O)CC[C@H](N)C(=O)O; Isobutyryl = CC(C)C(=O)*; Cbz = O=C(OCc1ccccc1)*; Dap = NC[C@H](N)C(=O)O; Boc = CC(C)(C)OC(=O)*; CO = O=C([*:1])[*:2]; Propionyl = CCC(=O)*; Tfa = O=C(C(F)(F)F)*; Bz = O=C(c1ccccc1)*; Ms = CS(=O)(=O)*; Moc = COC(=O)*; For = O=C*

Legend:
[1] = Toxic concentration on HRV-14 infected H1- HeLa cells by protection assay.; format: toxicity, cell-based; settings: human, H1-HeLa cells infected with HRV-14; read-out: TC50 (the source's name)
In short: (§1)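 Cell protection assay in H1-HeLa cells infected with the named HRV serotype, using virus stocks propagated in H1-HeLa cells. Values reported are the 50% effective concentration (EC50), the 50% toxic concentration (TC50) and the therapeutic index (TI).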

[2] = Therapeutic Index against HRV-14 virus infection; format: organism-based; settings: rhinovirus b14, H1-HeLa cells; read-out: TI; in short: as §1
Human rhinovirus sp. = experiment: Effective concentration in HRV-14 infected H1- HeLa cells by protection assay.; format: functional, organism-based; in short: as §1
[3] = target: T1, Human rhinovirus A protease (Human rhinovirus sp., UniProt Q4U254); experiment: Binding affinity against HRV-14 3C protease.
T1 sequence (Q4U254 whole entry): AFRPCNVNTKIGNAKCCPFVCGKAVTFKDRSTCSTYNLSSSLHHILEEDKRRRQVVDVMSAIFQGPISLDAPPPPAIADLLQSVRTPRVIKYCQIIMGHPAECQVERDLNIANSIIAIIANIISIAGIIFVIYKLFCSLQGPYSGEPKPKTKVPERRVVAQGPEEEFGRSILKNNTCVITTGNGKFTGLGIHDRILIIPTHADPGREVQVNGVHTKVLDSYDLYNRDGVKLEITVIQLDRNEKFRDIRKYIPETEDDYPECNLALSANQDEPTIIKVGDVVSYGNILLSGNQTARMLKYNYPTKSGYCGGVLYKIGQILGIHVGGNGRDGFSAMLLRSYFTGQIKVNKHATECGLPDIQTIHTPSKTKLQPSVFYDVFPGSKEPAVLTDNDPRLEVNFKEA
In short: (§2)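 Recombinant 3C protease of the named HRV serotype, expressed and purified. Ki was determined by a continuous fluorescence resonance energy transfer cleavage assay, with 5 mM dithiothreitol included in the assay. Reported standard deviation ±10%.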

[4] = target: T1, Human rhinovirus A protease; experiment: Binding affinity was measured against HRV-2 3C protease; in short: as §2
[5] = Toxic concentration was measured on HRV-2 infected H1- HeLa cells by protection assay.; format: ADME, cell-based; settings: human, H1-HeLa cells infected with HRV-2; read-out: TC50 (the source's name); in short: as §1
HeLa [6] = experiment: Effective concentration was measured on HRV-16 infected H1- HeLa cells by protection assay.; format: functional, cell-based; settings: Homo sapiens; in short: as §1
[7] = target: T1, Human rhinovirus A protease; experiment: Binding affinity was measured against HRV-16 3C protease; in short: as §2
[8] = target: T1, Human rhinovirus A protease; experiment: Binding affinity was measured against HRV-89 3C protease; in short: as §2
[9] = Toxic concentration was measured on HRV-89 infected H1- HeLa cells by protection assay.; format: ADME, cell-based; settings: human, H1-HeLa cells infected with HRV-89; read-out: TC50 (the source's name); in short: as §1
HeLa [10] = experiment: Effective concentration was measured on HRV-2 infected H1- HeLa cells by protection assay.; format: functional, cell-based; settings: Homo sapiens; in short: as §1
HeLa [11] = experiment: Effective concentration was measured on HRV-89 infected H1- HeLa cells by protection assay.; format: functional, cell-based; settings: Homo sapiens; in short: as §1
[12] = Toxic concentration was measured on HRV-16 infected H1- HeLa cells by protection assay.; format: ADME, cell-based; settings: human, H1-HeLa cells infected with HRV-16; read-out: TC50 (the source's name); in short: as §1

**Q.** Which CC50 [1] does the source give for `CC(C)C[C@H](NC(=O)OCc1ccccc1)C(=O)N[C@@H](Cc1ccccc1)C(=O)N[C@H](C=O)CN1CCCC1=O` here?
**A.** Its CC50 is greater than 100 µM.

**Q.** What about the selectivity ratio [2] of the same molecule?
**A.** The selectivity ratio was greater than 25.

**Q.** What about the EC50 (Human rhinovirus sp.) of the same molecule?
**A.** The EC50 was 4000 nM.

**Q.** And the Ki [3]?
**A.** Its Ki is 52 nM.

**Q.** Which CC50 [1] does the source give for `CC(C)C[C@H](NC(=O)OCc1ccccc1)C(=O)N[C@@H](Cc1ccccc1)C(=O)N[C@H](C=O)CNC(=O)c1ccno1` here?
**A.** Its CC50 is 59.5 µM.

**Q.** And the selectivity ratio [2]?
**A.** Its selectivity ratio is 40.

**Q.** And the EC50 (Human rhinovirus sp.)?
**A.** The EC50 was 1500 nM.

**Q.** And the Ki [3]?
**A.** Its Ki is 5 nM.

**Q.** With `CC(C)C[C@H](NC(=O)OCc1ccccc1)C(=O)N[C@@H](Cc1ccccc1)C(=O)N[C@H](C=O)CNC=O` (Cbz-Leu-Phe-[Dap](For)-aldehyde) as the molecule, how does the CC50 [1] read?
**A.** The CC50 was 206 µM.

**Q.** And the selectivity ratio [2]?
**A.** Its selectivity ratio is 129.

**Q.** What about the EC50 (Human rhinovirus sp.) of the same molecule?
**A.** Its EC50 is 1600 nM.

**Q.** And the Ki [3]?
**A.** Its Ki is 73 nM.

**Q.** Which CC50 [1] does the source give for `CC(C)C[C@H](NC(=O)OCc1ccccc1)C(=O)N[C@@H](Cc1ccccc1)C(=O)N[C@H](C=O)CCC#N` here?
**A.** Its CC50 is 31 µM.

**Q.** What about the selectivity ratio [2] of the same molecule?
**A.** The selectivity ratio was 4.

**Q.** And the EC50 (Human rhinovirus sp.)?
**A.** Its EC50 is 8000 nM.

**Q.** What about the Ki [3] of the same molecule?
**A.** Its Ki is 190 nM.

**Q.** With `CC(C)C[C@H](NC(=O)OCc1ccccc1)C(=O)N[C@@H](Cc1ccccc1)C(=O)N[C@H](C=O)CCC(=O)N(C)C` (Cbz-Leu-Phe-Glu(NMe2)-aldehyde) as the molecule, how does the CC50 [1] read?
**A.** Its CC50 is 63 µM.

**Q.** And the selectivity ratio [2]?
**A.** Its selectivity ratio is 48.

**Q.** And the EC50 (Human rhinovirus sp.)?
**A.** Its EC50 is 1300 nM.

**Q.** And the Ki [3]?
**A.** The Ki was 5 nM.

**Q.** What does the source list for `CC(=O)NC[C@@H](C=O)NC(=O)[C@H](Cc1ccccc1)NC(=O)[C@H](CC(C)C)NC(=O)OCc1ccccc1` (Cbz-Leu-Phe-[Dap](Ac)-aldehyde)?
**A.** CC50 [1]: 316 µM; Ki [4]: 160 nM; CC50 [5]: > 100 µM; EC50 (HeLa [6]): 2100 nM; Ki [7]: 69 nM; selectivity ratio [2]: 132; EC50 (Human rhinovirus sp.): 2400 nM; Ki [3]: 6 nM; Ki [8]: 36 nM; CC50 [9]: > 100 µM; EC50 (HeLa [10]): 3.1 µM; EC50 (HeLa [11]): 2200 nM; CC50 [12]: > 100 µM

**Q.** With `CC(C)C[C@H](NC(=O)OCc1ccccc1)C(=O)N[C@@H](Cc1ccccc1)C(=O)N[C@H](C=O)CNC(=O)N(C)C` (Cbz-Leu-Phe-[Dap]([CO-NMe2])-aldehyde) as the molecule, how does the CC50 [1] read?
**A.** The CC50 was 99 µM.

**Q.** And the selectivity ratio [2]?
**A.** The selectivity ratio was 47.

**Q.** What about the EC50 (Human rhinovirus sp.) of the same molecule?
**A.** The EC50 was 2100 nM.

**Q.** What about the Ki [3] of the same molecule?
**A.** Its Ki is 10 nM.

**Q.** For `COC(=O)NC[C@@H](C=O)NC(=O)[C@H](Cc1ccccc1)NC(=O)[C@H](CC(C)C)NC(=O)OCc1ccccc1` (Cbz-Leu-Phe-[Dap](Moc)-aldehyde), which CC50 [1] is on record?
**A.** The CC50 was 56.2 µM.

**Q.** And the selectivity ratio [2]?
**A.** Its selectivity ratio is 11.

**Q.** And the EC50 (Human rhinovirus sp.)?
**A.** The EC50 was 5000 nM.

**Q.** And the Ki [3]?
**A.** The Ki was 132 nM.

**Q.** For `CC(C)C[C@H](NC(=O)OCc1ccccc1)C(=O)N[C@@H](Cc1ccccc1)C(=O)N[C@H](C=O)CC[S+](C)[O-]` (stereo partly drawn) (Cbz-Leu-Phe-[Met(O)]-aldehyde), which CC50 [1] is on record?
**A.** The CC50 was greater than 100 µM.

**Q.** What about the selectivity ratio [2] of the same molecule?
**A.** The selectivity ratio was greater than 22.

**Q.** And the EC50 (Human rhinovirus sp.)?
**A.** The EC50 was 4500 nM.

**Q.** What about the Ki [3] of the same molecule?
**A.** The Ki was 5 nM.

**Q.** Which results are given for `CCC(=O)NC[C@@H](C=O)NC(=O)[C@H](Cc1ccccc1)NC(=O)[C@H](CC(C)C)NC(=O)OCc1ccccc1` (Cbz-Leu-Phe-[Dap](Propionyl)-aldehyde)?
**A.** CC50 [1]: > 100 µM; selectivity ratio [2]: > 77; EC50 (Human rhinovirus sp.): 1300 nM; Ki [3]: 7 nM

**Q.** Which CC50 [1] does the source give for `CC(=O)N(C)C[C@@H](C=O)NC(=O)[C@H](Cc1ccccc1)NC(=O)[C@H](CC(C)C)NC(=O)OCc1ccccc1` here?
**A.** The CC50 was 100 µM.

**Q.** And the selectivity ratio [2]?
**A.** Its selectivity ratio is 19.

**Q.** What about the EC50 (Human rhinovirus sp.) of the same molecule?
**A.** The EC50 was 5200 nM.

**Q.** And the Ki [3]?
**A.** Its Ki is 469 nM.

**Q.** With `CC(C)C[C@H](NC(=O)OCc1ccccc1)C(=O)N[C@@H](Cc1ccccc1)C(=O)N[C@H](C=O)CCC(N)=O` (Cbz-Leu-Phe-Gln-aldehyde) as the molecule, how does the CC50 [1] read?
**A.** Its CC50 is 398 µM.

**Q.** What about the selectivity ratio [2] of the same molecule?
**A.** The selectivity ratio was 6.

**Q.** And the EC50 (Human rhinovirus sp.)?
**A.** Its EC50 is 66000 nM.

**Q.** And the Ki [3]?
**A.** Its Ki is 3600 nM.

**Q.** What does the source list for `CC(C)C[C@H](NC(=O)OCc1ccccc1)C(=O)N[C@@H](Cc1ccccc1)C(=O)N[C@H](C=O)CNC(=O)C(F)(F)F` (Cbz-Leu-Phe-[Dap](Tfa)-aldehyde)?
**A.** CC50 [1]: 25 µM; selectivity ratio [2]: 14; EC50 (Human rhinovirus sp.): 1800 nM; Ki [3]: 146 nM

**Q.** For `CC(C)C[C@H](NC(=O)OCc1ccccc1)C(=O)N[C@@H](Cc1ccccc1)C(=O)N[C@H](C=O)CNC(=O)C(C)C` (Cbz-Leu-Phe-[Dap](Isobutyryl)-aldehyde), which CC50 [1] is on record?
**A.** Its CC50 is 18 µM.

**Q.** What about the selectivity ratio [2] of the same molecule?
**A.** The selectivity ratio was 5.

**Q.** And the EC50 (Human rhinovirus sp.)?
**A.** Its EC50 is 4000 nM.

**Q.** And the Ki [3]?
**A.** Its Ki is 18 nM.

**Q.** What does the source list for `CC(C)C[C@H](NC(=O)OCc1ccccc1)C(=O)N[C@@H](Cc1ccccc1)C(=O)N[C@H](C=O)CNC(=O)c1ccccc1` (Cbz-Leu-Phe-[Dap](Bz)-aldehyde)?
**A.** CC50 [1]: 51.2 µM; selectivity ratio [2]: 51; EC50 (Human rhinovirus sp.): 1000 nM; Ki [3]: 12 nM

**Q.** With `CC(C)C[C@H](NC(=O)OCc1ccccc1)C(=O)N[C@@H](Cc1ccccc1)C(=O)N[C@H](C=O)CCC(=O)NC(c1ccccc1)(c1ccccc1)c1ccccc1` as the molecule, how does the CC50 [1] read?
**A.** Its CC50 is 15.8 µM.

**Q.** What about the EC50 (Human rhinovirus sp.) of the same molecule?
**A.** The EC50 was greater than 15800 nM.

**Q.** What about the Ki [3] of the same molecule?
**A.** The Ki was 40 nM.

**Q.** What does the source list for `CC(C)C[C@H](NC(=O)OCc1ccccc1)C(=O)N[C@@H](Cc1ccccc1)C(=O)N[C@H](C=O)CNC(=O)OC(C)(C)C` (Cbz-Leu-Phe-[Dap](Boc)-aldehyde)?
**A.** CC50 [1]: 56.2 µM; selectivity ratio [2]: 28; EC50 (Human rhinovirus sp.): 2000 nM; Ki [3]: 66 nM

**Q.** What does the source list for `CC(C)C[C@H](NC(=O)OCc1ccccc1)C(=O)N[C@@H](Cc1ccccc1)C(=O)N[C@H](C=O)CNS(C)(=O)=O` (Cbz-Leu-Phe-[Dap](Ms)-aldehyde)?
**A.** CC50 [1]: 63 µM; selectivity ratio [2]: 3; EC50 (Human rhinovirus sp.): 20000 nM; Ki [3]: 640 nM
